Tests used:
[1] = test system: Rattus norvegicus; test: Antiinflammatory effect measured as % inhibition in carrageenan induced paw edema test in rat.; format: functional
In short: (§1)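 Male Sprague-Dawley rats (200-250 g), fasted overnight (≈17 h) with water ad libitum. Dosed 100 µmol/kg by gavage at 5 mL/kg in 0.5% methocel/5% or 50% PEG-400, at least 5 rats/group. At 1 h, 50 µL of 1% carrageenan injected subplantar into the right […] paw. Paw volume read by water displacement at 0 and 3 h. Result is % inhibition of the volume increase; ratio relative to diclofenac at the same dose.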

[2] = organism: Mus musculus; test: Analgesic effect measured as % inhibition in PBQ-induced writhing test in mice.; format: functional; set-up: concentration or dose not given beside the values
In short: (§2)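 Male CD-1 mice (20-25 g), fasted overnight (≈17 h) with water ad libitum. Oral gavage of 100 µmol/kg as a suspension in 0.5% methocel with 5% or 50% PEG-400, 2.5 mL/kg, at least 9 mice/group. PBQ 2 mg/kg ip at 1 h after dosing; writhes counted over 5 min, starting 5 min after PBQ. Read-out is % inhibition of writhing vs vehicle; ratio = % inhibition with the test article / % inhibition with diclofenac, both at 100 µmol/kg po.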

[3] = test system: Mus musculus; test: Level of plasma diclofenac in mice after oral administration; format: ADME, organism-based; conditions: in vivo
In short: (§3)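 Male CD-1 mice, fasted overnight (≈17 h), given 20 µmol/kg orally by gavage as a suspension in 0.5% methocel/5% or 50% PEG-400. Ketamine/xylazine anesthesia, then cardiac-puncture heparinized blood at 30, 60 and 120 min, a separate group per time point. Plasma diclofenac measured by HPLC with UV detection against authentic standard, meclofenamic acid internal standard.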

[4] = test system: Mus musculus; test: Level of plasma diclofenac in mice after oral administration of 20 umol/kg of prodrug; format: ADME, organism-based; conditions: in vivo; in short: as §3
[5] = Activity ratio is the percent inhibition of paw volume increase at 100 umol/kg, po to that of diclofenac at 100 umol/kg, po administration; format: functional; in short: as §1
[6] = Activity ratio is the percent inhibition in writhing test at 100 umol/kg, po to that of diclofenac at 100 umol/kg, po administration; format: functional; in short: as §2
[7] = organism: Rattus norvegicus; test: Gastric toxicity was measured in rats.; format: organism-based; conditions: in vivo
In short: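 Male Sprague-Dawley rats (180-200 g), fasted 24 h with water ad libitum. Single gavage of 100 µmol/kg at 5 mL/kg in 0.5% methocel/5% or 50% PEG-400, 5-10 rats/group. Fasting continued for 18 h, then CO₂ euthanasia. Stomach lesions scored in mm; mean ± SEM.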

Concentration_Plasma [4]	Structure (SMILES)	Inhibition [2]	Ratio [6]	Gastric lesion score [7]	also measured
7.4 nM ml-1	CN(CCCOC(=O)Cc1ccccc1Nc1c(Cl)cccc1Cl)CC1(SN=O)CCCCC1	53%	0.6	0.7 mm	Inhibition [1]: 58%; Ratio [5]: 1.1
2.4 nM ml-1	CN(CCCCCOC(=O)Cc1ccccc1Nc1c(Cl)cccc1Cl)CC1(SN=O)CCCCC1	–	–	–	–
5.9 nM ml-1	CN(CCCCOC(=O)Cc1ccccc1Nc1c(Cl)cccc1Cl)CC1(SN=O)CCCCC1	–	–	–	–
4.5 nM ml-1	CCN(CCCOC(=O)Cc1ccccc1Nc1c(Cl)cccc1Cl)CC1(SN=O)CCCCC1	–	–	–	–
5.5 nM ml-1	CN(CCOC(=O)Cc1ccccc1Nc1c(Cl)cccc1Cl)CC1(SN=O)CCCCC1	70%	0.8	1.1 mM	Inhibition [1]: 55%; Ratio [5]: 1

Continued, compound first:

Structure (SMILES)	Concentration_Plasma [4]	Inhibition [2]	Ratio [6]	Gastric lesion score [7]	also measured
O=C(O)Cc1ccccc1Nc1c(Cl)cccc1Cl [DICLOFENAC]	–	84%	–	–	Inhibition [1]: 53%
O=C([O-])Cc1ccccc1Nc1c(Cl)cccc1Cl.[Na+] [DICLOFENAC SODIUM]	–	–	–	–	Concentration_Plasma [3]: 23.9 nM ml-1
CCC(CC)(COC(=O)Cc1ccccc1Nc1c(Cl)cccc1Cl)SN=O	13.4 nM ml-1	95%	1.1	0.4 mm	–
CN(CCOC(=O)Cc1ccccc1Nc1c(Cl)cccc1Cl)CC1(S)CCCCC1	–	–	–	10.2 mm	–
CN(CCCOC(=O)Cc1ccccc1Nc1c(Cl)cccc1Cl)CC1(S)CCCCC1	–	–	–	28.3 mm	–
CC(C)(COC(=O)Cc1ccccc1Nc1c(Cl)cccc1Cl)SN=O	19.8 nM ml-1	32%	0.4	0.7 mm	–
O=NSC1(CN(CCCOC(=O)Cc2ccccc2Nc2c(Cl)cccc2Cl)Cc2ccccc2)CCCCC1	6.8 nM ml-1	–	–	–	–
O=NSC1(COC(=O)Cc2ccccc2Nc2c(Cl)cccc2Cl)CCCCC1	15.3 nM ml-1	58%	0.7	2 mm	–
O=C(Cc1ccccc1Nc1c(Cl)cccc1Cl)OCC1(S)CCCCC1	–	–	–	6.7 mm	–

Source: ChEMBL document CHEMBL1133476, “Nitrosothiol esters of diclofenac: synthesis and pharmacological characterization as gastrointestinal-sparing prodrugs” (J Med Chem, 2000)
